Key:
[1] = (§1) Half life in Sprague-Dawley rat at 1 mg/kg, iv or 3 mg/kg, po; format: ADME, organism-based; conditions: Sprague-Dawley, in vivo
In short: (§2)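 Fasted male Sprague–Dawley rats received 1.0 mg/kg iv through a femoral vein cannula (n = 3) or 3.0 mg/kg po by gavage (n = 3). Serial blood was drawn at 5 min (iv only), 15 and 30 min, and 1, 2, 4, 6 and 8 h. Plasma was protein-precipitated with acetonitrile and analysed by LC–MS/MS.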

hERG (KCNH2) = hERG (KCNH2) (Homo sapiens, UniProt Q12809); test: (§3) Displacement of [35S]MK-0499 from hERG at 10 uM; conditions: probe [35S]MK-0499
Chain of hERG (KCNH2) (Q12809 whole entry): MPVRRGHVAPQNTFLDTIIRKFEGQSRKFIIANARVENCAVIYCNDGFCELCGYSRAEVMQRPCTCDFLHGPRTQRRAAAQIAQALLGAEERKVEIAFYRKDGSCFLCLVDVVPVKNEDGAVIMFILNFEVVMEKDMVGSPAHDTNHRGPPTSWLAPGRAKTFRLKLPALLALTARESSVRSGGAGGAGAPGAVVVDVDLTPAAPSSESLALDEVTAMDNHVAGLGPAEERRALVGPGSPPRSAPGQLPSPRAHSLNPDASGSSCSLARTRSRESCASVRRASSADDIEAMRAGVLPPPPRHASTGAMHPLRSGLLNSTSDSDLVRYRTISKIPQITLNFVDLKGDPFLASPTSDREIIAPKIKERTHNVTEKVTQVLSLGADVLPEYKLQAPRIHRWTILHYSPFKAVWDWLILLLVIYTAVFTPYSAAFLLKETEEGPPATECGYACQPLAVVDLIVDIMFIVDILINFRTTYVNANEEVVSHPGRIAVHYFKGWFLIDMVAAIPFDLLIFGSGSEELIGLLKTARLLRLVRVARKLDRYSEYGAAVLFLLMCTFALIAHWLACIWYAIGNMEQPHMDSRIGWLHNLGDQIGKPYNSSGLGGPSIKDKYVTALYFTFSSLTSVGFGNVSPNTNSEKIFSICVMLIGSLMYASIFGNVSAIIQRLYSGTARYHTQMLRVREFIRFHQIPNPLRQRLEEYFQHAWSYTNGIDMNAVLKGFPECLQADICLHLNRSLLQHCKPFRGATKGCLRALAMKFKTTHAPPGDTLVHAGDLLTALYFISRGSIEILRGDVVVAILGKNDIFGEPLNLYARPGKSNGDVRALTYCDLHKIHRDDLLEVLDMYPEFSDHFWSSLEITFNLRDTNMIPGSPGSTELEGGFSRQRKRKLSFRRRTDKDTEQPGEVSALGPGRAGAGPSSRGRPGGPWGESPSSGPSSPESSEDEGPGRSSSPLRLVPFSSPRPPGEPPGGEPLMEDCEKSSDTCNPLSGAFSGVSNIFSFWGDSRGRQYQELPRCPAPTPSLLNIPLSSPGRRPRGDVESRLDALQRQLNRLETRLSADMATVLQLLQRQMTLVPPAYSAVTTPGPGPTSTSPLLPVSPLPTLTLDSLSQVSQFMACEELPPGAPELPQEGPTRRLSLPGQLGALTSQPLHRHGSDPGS

[2] = Plasma clearance in Sprague-Dawley rat at 1 mg/kg, iv or 3 mg/kg, po; format: ADME, organism-based; in short: as §2
[3] = target: Sodium channel protein type 9 subunit alpha (Homo sapiens, UniProt Q15858); test: Inhibition of human sodium channel Nav1.7 by FRET assay
Chain of Sodium channel protein type 9 subunit alpha (Q15858 whole entry): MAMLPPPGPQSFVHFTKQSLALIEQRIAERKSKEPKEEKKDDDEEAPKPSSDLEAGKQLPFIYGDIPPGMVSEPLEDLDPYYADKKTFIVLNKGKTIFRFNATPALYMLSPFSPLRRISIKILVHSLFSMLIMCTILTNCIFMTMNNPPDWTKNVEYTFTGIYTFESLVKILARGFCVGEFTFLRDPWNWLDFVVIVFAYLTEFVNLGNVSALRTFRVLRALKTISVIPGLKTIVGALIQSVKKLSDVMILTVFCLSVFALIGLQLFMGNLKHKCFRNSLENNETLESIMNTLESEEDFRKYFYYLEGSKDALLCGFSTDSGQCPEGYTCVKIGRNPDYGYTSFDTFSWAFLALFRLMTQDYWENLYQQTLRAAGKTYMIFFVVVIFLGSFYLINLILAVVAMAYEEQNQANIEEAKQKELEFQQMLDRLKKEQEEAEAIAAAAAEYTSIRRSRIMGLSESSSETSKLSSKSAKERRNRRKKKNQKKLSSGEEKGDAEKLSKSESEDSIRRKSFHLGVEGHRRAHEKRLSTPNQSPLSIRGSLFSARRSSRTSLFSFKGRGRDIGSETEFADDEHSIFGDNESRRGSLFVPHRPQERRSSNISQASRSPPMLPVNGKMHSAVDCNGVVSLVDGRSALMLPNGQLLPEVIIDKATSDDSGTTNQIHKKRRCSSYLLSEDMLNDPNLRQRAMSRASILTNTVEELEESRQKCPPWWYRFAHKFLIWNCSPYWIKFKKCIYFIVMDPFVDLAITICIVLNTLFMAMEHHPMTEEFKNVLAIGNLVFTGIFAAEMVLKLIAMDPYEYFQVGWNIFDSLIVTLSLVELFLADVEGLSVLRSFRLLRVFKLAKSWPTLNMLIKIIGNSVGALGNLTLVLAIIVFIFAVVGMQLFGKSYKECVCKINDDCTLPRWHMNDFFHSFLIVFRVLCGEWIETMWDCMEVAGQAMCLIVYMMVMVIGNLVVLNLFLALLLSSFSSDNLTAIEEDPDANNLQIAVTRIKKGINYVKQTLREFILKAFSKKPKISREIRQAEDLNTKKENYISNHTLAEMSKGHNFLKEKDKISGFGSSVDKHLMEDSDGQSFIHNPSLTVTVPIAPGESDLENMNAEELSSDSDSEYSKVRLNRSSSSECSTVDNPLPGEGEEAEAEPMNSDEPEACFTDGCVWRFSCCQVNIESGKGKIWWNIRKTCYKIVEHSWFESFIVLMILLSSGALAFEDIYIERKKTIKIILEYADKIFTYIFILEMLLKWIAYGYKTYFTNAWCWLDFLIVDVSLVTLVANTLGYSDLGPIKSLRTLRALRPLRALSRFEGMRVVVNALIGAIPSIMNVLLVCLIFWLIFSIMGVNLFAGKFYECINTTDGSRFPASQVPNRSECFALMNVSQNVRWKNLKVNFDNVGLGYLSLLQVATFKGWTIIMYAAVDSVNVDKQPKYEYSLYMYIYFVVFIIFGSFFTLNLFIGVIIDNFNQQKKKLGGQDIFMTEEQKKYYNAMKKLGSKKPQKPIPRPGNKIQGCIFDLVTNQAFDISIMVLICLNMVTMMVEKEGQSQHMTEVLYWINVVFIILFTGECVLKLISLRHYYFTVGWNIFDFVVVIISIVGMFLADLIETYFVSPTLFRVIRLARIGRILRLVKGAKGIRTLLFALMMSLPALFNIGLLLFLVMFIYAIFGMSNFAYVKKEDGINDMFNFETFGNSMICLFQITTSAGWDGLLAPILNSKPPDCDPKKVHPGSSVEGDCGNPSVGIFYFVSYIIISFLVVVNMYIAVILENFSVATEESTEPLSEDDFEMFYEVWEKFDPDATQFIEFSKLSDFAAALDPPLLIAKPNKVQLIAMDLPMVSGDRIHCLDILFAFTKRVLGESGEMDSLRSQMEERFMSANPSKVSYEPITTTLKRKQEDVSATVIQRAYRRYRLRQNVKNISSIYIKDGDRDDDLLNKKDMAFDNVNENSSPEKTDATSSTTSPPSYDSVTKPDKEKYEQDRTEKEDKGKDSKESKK
In short: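 hNav1.7 block was measured in a functional membrane-potential assay read out as FRET between two membrane-associated dyes.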

[4] = Cmax in Sprague-Dawley rat at 1 mg/kg, iv or 3 mg/kg, po; format: ADME, organism-based; conditions: in vivo; in short: as §2
[5] = (§4) Oral bioavailability in Sprague-Dawley rat at 3 mg/kg; format: ADME, organism-based; conditions: Sprague-Dawley, in vivo; in short: as §2
Rattus norvegicus [6] = test: Reversal of allodynia in rat at 10 mg/kg, po after 4 hrs; format: functional
Rattus norvegicus [7] = test: Reversal of allodynia in rat at 10 mg/kg, po after 2 hrs; format: functional
[8] = target: Voltage-gated inwardly rectifying potassium channel KCNH2 (Homo sapiens, UniProt Q12809); test: as §3; conditions: 10 µM
Chain of Voltage-gated inwardly rectifying potassium channel KCNH2 (Q12809 whole entry): as the sequence (Q12809 whole entry) above

Rattus norvegicus [9] = test: as §4; format: ADME, organism-based; conditions: in vivo; in short: as §2
Rattus norvegicus [10] = test: as §1; format: ADME, organism-based; conditions: in vivo; in short: as §2

SMILES | half-life [1] [min] | inhibition at 10 µM (hERG (KCNH2)) [%] | clearance [2] [mL/min/kg] | IC50 [3] [nM] | Cmax [4] [nM] | bioavailability [5] [%] | Activity (Rattus norvegicus [6]) [%] | Activity (Rattus norvegicus [7]) [%] | Inhibition [8] [%] | F (Rattus norvegicus [9]) [%] | t1/2 (Rattus norvegicus [10]) [h]
CC(C)N1C(=O)[C@H](NC(=O)[C@@H](Cc2ccccc2OC(F)(F)F)NC(=O)c2ccc(F)cc2C(F)(F)F)CCc2ccccc21 | 156 | 31 | 51 | 128 | 430 | 86 | – | – | – | – | –
CC(C)N1C(=O)[C@H](NC(=O)[C@@H](Cc2cccc(F)c2F)NC(=O)c2ccc(F)cc2C(F)(F)F)CCc2cc(Cl)ccc21 | – | 3 | – | 146 | – | – | – | – | – | – | –
CC(C)N1C(=O)[C@H](NC(=O)[C@@H](Cc2ccccc2OC(F)(F)F)NC(=O)c2ccc(C(F)(F)F)cc2)CCc2ccccc21 | – | 43 | – | 175 | – | – | – | – | – | – | –
CC(C)N1C(=O)[C@H](NC(=O)[C@@H](Cc2ccccc2OC(F)(F)F)NC(=O)c2ccccc2C(F)(F)F)CCc2ccccc21 | – | 0 | – | 98 | – | – | – | – | – | – | –
CC(C)N1C(=O)[C@H](NC(=O)[C@@H](Cc2cc(F)ccc2F)NC(=O)c2ccc(F)cc2C(F)(F)F)CCc2cc(Cl)ccc21 | 132 | 10 | 32 | 232 | 260 | 42 | 61 | 55 | – | – | –
CC(C)N1C(=O)[C@H](NC(=O)[C@@H](Cc2ccccc2OC(F)(F)F)NC(=O)C(C)(C(F)(F)F)C(F)(F)F)CCc2ccccc21 | 150 | 10 | 23 | 203 | 330 | 42 | – | – | – | – | –
CC(C)N1C(=O)[C@H](NC(=O)[C@@H](Cc2ccccc2OC(F)(F)F)NC(=O)c2cncnc2)CCc2ccccc21 | – | – | – | > 1000 | – | – | – | – | – | – | –
CC(C)N1C(=O)C(NC(=O)[C@@H](Cc2ccccc2OC(F)(F)F)NC(=O)OC(C)(C)C)CCc2cccnc21 (stereo in doubt; 25) | 84 | – | 24 | 79 | – | – | – | – | 18 | 27 | –
CC(C)N1C(=O)[C@H](NC(=O)[C@@H](Cc2ccccc2OC(F)(F)F)NC(=O)C(C)(C)C)CCc2ccccc21 | 108 | 18 | 31 | 131 | 140 | 16 | – | – | – | – | –
CC(C)N1C(=O)[C@H](NC(=O)[C@@H](Cc2c(F)cccc2F)NC(=O)c2ccc(F)cc2C(F)(F)F)CCc2cc(Cl)ccc21 | 120 | 7 | 19 | 290 | 740 | 68 | 35 | 18 | – | – | –
CC(C)N1C(=O)[C@H](NC(=O)[C@@H](Cc2ccccc2OC(F)(F)F)NC(=O)c2ccncc2)CCc2ccccc21 | – | 44 | – | 453 | – | – | – | – | – | – | –
CC(C)N1C(=O)[C@H](NC(=O)[C@@H](Cc2ccccc2OC(F)(F)F)NC(=O)OC(C)(C)C)CCc2ccccc21 | – | 17 | – | – | – | – | – | – | – | – | –
CC(C)N1C(=O)[C@H](NC(=O)[C@@H](Cc2ccccc2OC(F)(F)F)NC(=O)c2ncccn2)CCc2ccccc21 | – | 15 | – | > 1000 | – | – | – | – | – | – | –
CC(C)N1C(=O)C(NC(=O)[C@@H](Cc2ccccc2OC(F)(F)F)NC(=O)OC(C)(C)C)CCc2cccnc21 (stereo in doubt; 24) | – | – | – | 80 | – | – | – | – | 7 | 4 | 1.9
CC(C)N1C(=O)[C@H](NC(=O)[C@@H](Cc2ccccc2OC(F)(F)F)NC(=O)c2ccccc2)CCc2ccccc21 | 90 | 83 | 43 | 22 | 150 | 18 | – | – | – | – | –
CC(C)N1C(=O)[C@H](NC(=O)[C@@H](Cc2ccccc2OC(F)(F)F)NC(=O)C(F)(F)F)CCc2ccccc21 | – | 40 | – | 868 | – | – | – | – | – | – | –
CC(C)N1C(=O)[C@H](NC(=O)[C@@H](Cc2ccccc2OC(F)(F)F)NC(=O)OC(C)(C)C)COc2ccccc21 | 120 | 17 | 40 | 44 | – | 25 | – | – | – | – | –
CC(C)N1C(=O)[C@H](NC(=O)[C@@H](Cc2ccccc2OC(F)(F)F)NC(=O)c2ccccn2)CCc2ccccc21 | 72 | 61 | 43 | 177 | 550 | 60 | – | – | – | – | –
CC(C)N1C(=O)[C@H](NC(=O)[C@@H](Cc2ccccc2OC(F)(F)F)NC(=O)c2ccc(F)cc2)CCc2ccccc21 | 126 | 26 | 66 | 94 | 240 | 50 | – | – | – | – | –
CC(C)N1C(=O)[C@H](NC(=O)[C@@H](Cc2ccc(F)cc2F)NC(=O)c2ccc(F)cc2C(F)(F)F)CCc2cc(Cl)ccc21 | – | – | – | > 1000 | – | – | – | – | – | – | –
CC(C)N1C(=O)[C@H](NC(=O)[C@@H](Cc2c(Cl)cccc2Cl)NC(=O)c2ccc(F)cc2C(F)(F)F)CCc2cc(Cl)ccc21 | 174 | 20 | 12 | 107 | 1470 | 70 | 9 | 14 | – | – | –
CC(=O)N[C@H](Cc1ccccc1OC(F)(F)F)C(=O)N[C@@H]1CCc2ccccc2N(C(C)C)C1=O | – | 9 | – | > 1000 | – | – | – | – | – | – | –
CC(C)N1C(=O)[C@H](NC(=O)[C@@H](Cc2ccccc2OC(F)(F)F)NC(=O)OC(C)(C)C)CCc2cc(Cl)ccc21 | 180 | 32 | 13 | 108 | – | 31 | – | – | – | – | –
CC(C)N1C(=O)[C@H](NC(=O)[C@@H](Cc2ccccc2F)NC(=O)c2ccc(F)cc2C(F)(F)F)CCc2cc(Cl)ccc21 | 168 | 32 | 44 | 30 | 330 | 90 | 28 | 56 | – | – | –
CC(C)N1C(=O)[C@H](NC(=O)[C@@H](Cc2ccccc2OC(F)(F)F)NC(=O)c2ccc(F)cc2C(F)(F)F)CCc2cc(Cl)ccc21 | 156 | 7 | 29 | 169 | 520 | 65 | – | – | – | – | –

Source: ChEMBL document CHEMBL1140523, “Benzazepinone Nav1.7 blockers: potential treatments for neuropathic pain” (Bioorg Med Chem Lett, 2007)
